Laboratory results: ChEMBL document CHEMBL1287760, “Optimization of purine-nitrile TbcatB inhibitors for use in vivo and evaluation of efficacy in murine models” (Bioorg Med Chem, 2010)
pEC50: −log10 of the molar value. Values after ≈ are worked out from the molar mass of the structure shown. Active and inactive are the calls of the source. No cut-off for these calls is given here.

Key:
HEK293 = assay: Cytotoxicity against human HEK293 cells after 72 hrs by alamar blue assay; type: cell-based; details: hek293, 72 h
HepG2 = assay: Cytotoxicity against human HepG2 cells after 72 hrs by alamar blue assay; type: cell-based; details: hepg2, 72 h
BJ = assay: Cytotoxicity against human BJ cells after 72 hrs by alamar blue assay; type: cell-based
Raji = assay: Cytotoxicity against human Raji cells after 72 hrs by alamar blue assay; type: cell-based
[1] = Toxicity in human erythrocyte assessed as hemolysis at 10 uM after 5 hrs; type: cell-based; details: erythrocytes, read-out: Activity
Method in brief: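 Human erythrocytes washed three times after spinning whole blood at 1000g for 5 min. Test compound at 10 µM final, 2% hematocrit. PBS negative control; 0.4% saponin dilution series as standard. After centrifugation, supernatant absorbance read at 414 nm and % hemolysis taken from the calibration curve. Triplicate.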

[2] = Chemical stability in dimethyl sulfoxide at pH 3 after 14 days; type: physicochemical; details: buffer, pH 3, 336 h
Method in brief: (§1)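 DMSO stability followed over 14 days for non-metabolic degradation.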

[3] = Chemical stability in dimethyl sulfoxide at pH 5 after 14 days; type: physicochemical; details: buffer, pH 5, 336 h; method in brief: as §1
[4] = Chemical stability in dimethyl sulfoxide at pH 7.4 after 14 days; type: physicochemical; details: buffer, pH 7.4, 336 h; method in brief: as §1
[5] = Chemical stability in phosphate buffered saline at pH 3 after 14 days; type: physicochemical; details: buffer, pH 3, 336 h
Method in brief: (§2)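 Stability in PBS (pH 3, 5 and 7.4) followed over 14 days for non-metabolic degradation.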

[6] = Chemical stability in phosphate buffered saline at pH 5 after 14 days; type: physicochemical; details: buffer, pH 5, 336 h; method in brief: as §2
[7] = Chemical stability in phosphate buffered saline at pH 7.4 after 14 days; type: physicochemical; details: buffer, pH 7.4, 336 h; method in brief: as §2
[8] = Half life in CD1 mouse liver microsomes by UPLC-MS analysis; type: ADME, Microsome; details: for half-life: CD1, mouse, liver microsomes
Method in brief: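 CD-1 female mouse liver microsomes in 0.1 M potassium phosphate pH 7.4 with EDTA and NADPH-regenerating solutions, 37 °C, shaken. Samples at 0, 0.5, 1 and 2 h quenched with cold acetonitrile containing caffeine internal standard. UPLC–MS (SIR) read-out. Log peak-area ratio versus time gives slope; k = −2.303 × slope, t1/2 = 0.693/k.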

[9] = Half life in CD1 mouse plasma by UPLC-MS analysis; type: ADME, cell-free
Method in brief: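 Half-life in mouse plasma measured at 37 °C.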

[10] = Permeability of the compound assessed as ratio of compound in acceptor chamber to amount of compound in donor chamber at pH 3 by PAMPA assay; type: ADME
[11] = Permeability of the compound assessed as ratio of compound in acceptor chamber to amount of compound in donor chamber at pH 5 by PAMPA assay; type: ADME
[12] = Permeability of the compound assessed as ratio of compound in acceptor chamber to amount of compound in donor chamber at pH 7.4 by PAMPA assay; type: ADME
[13] = Aqueous solubility of compound in deionized water; type: physicochemical
Method in brief: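 Aqueous solubility measured in deionized water.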

Trypanosoma brucei [14] = assay: Antitrypanosomal activity against Trypanosoma brucei after 48 hrs; type: functional, organism-based
Mus musculus [15] = assay: Stability of the compound in po dosed mouse blood assessed as 3-(2-cyano-6-(3,4-dichlorobenzylamino)-9H-purin-9-yl)propanoic acid level; type: ADME, organism-based; details: in vivo
Method in brief: (§3)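 Oral gavage of compound suspensions to female Balb/c mice; blood sampled retro-orbitally at 1, 2 and 4 h (one sample per mouse) and by cardiac puncture at 48 h. Parent compound and metabolites measured by UPLC–MS; metabolite identity assigned by MS/MS against a synthesized standard.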

Mus musculus [16] = assay: Stability of the compound in po dosed mouse blood assessed as 3-(2-cyano-6-(3,4-dichlorobenzylamino)-9H-purin-9-yl)propanoic acid level after 1 hr; type: ADME, organism-based; details: in vivo; method in brief: as §3
Mus musculus [17] = assay: Stability of the compound in po dosed mouse blood assessed as 3-(2-cyano-6-(3,4-dichlorobenzylamino)-9H-purin-9-yl)propanoic acid level after 4 hrs; type: ADME, organism-based; details: in vivo; method in brief: as §3
[18] = Therapeutic index, ratio of EC50 for human cells to EC50 for Trypanosoma brucei; details: human cells versus Trypanosoma brucei, read-out: Ratio EC50
Method in brief: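 Index = EC50 against the most sensitive mammalian line (HEK 293, Hep G2, BJ, Raji) divided by EC50 against T.b. brucei.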

Mus musculus [19] = assay: Stability of the compound in po dosed mouse blood; type: ADME, organism-based; details: in vivo; method in brief: as §3
Mus musculus [20] = assay: Stability of the compound in po dosed mouse blood assessed as 5-(2-cyano-6-(3,4-dichlorobenzylamino)-9H-purin-9-yl)pentanoic acid level after 1 hr; type: ADME, organism-based; details: in vivo; method in brief: as §3
[21] = Long term solid state stability of the compound at simulated tropical condition after 30 days; type: physicochemical; details: 720 h
[22] = Cmax in mouse plasma at 200 mg/kg, ip; type: ADME, organism-based; parameters: dose 200 mg/kg, route intraperitoneal
[23] = Cmax in mouse plasma at 200 mg/kg, po; type: ADME, organism-based; parameters: dose 200 mg/kg, route oral
Method in brief: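 Female Balb/c mice given oral gavage suspensions (20% ethanol/40% propylene glycol/10% PEG 400/30% PBS pH 7.4), 0.1 ml per 20 g, at 50–1000 mg/kg. Retro-orbital blood (0.1 ml, EDTA) taken from a different mouse at 1, 2, 4 h, some also at 8, 12, 24 h, plus a 48 h cardiac bleed. Plasma precipitated with 3 parts cold acetonitrile; concentration by UV/HPLC.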

Mus musculus [24] = assay: Toxicity in mouse at 200 mg/kg, po qd for 10 days; type: organism-based; parameters: dose 200 mg/kg, route oral; details: in vivo, 240 h
Method in brief: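 Five female Balb/c mice given 200 mg/kg daily by oral gavage for 10 days and monitored to day 30. One mouse sent for CBC, serum chemistry and necropsy on day 10 and another on day 30. Functional observational battery used.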

Mus musculus [25] = assay: Toxicity in mouse assessed as decreased movement at 2 to 8 mg/kg, iv measured immediately after dosing; type: organism-based; parameters: dose 2-8 mg/kg, route intravenous; details: in vivo
Method in brief: (§4)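 Female Balb/c mice dosed by lateral tail-vein injection of solubilized compound at 2, 4 and 8 mg/kg (0.4–1.6 mg/ml solutions, 0.1 ml per 20 g). Observed by a modified Irwin functional observational battery (gait, alertness, respiration, piloerection, vasodilation, vocalization).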

Mus musculus [26] = assay: Toxicity in mouse assessed as transient darkening of the eyes at 2 to 8 mg/kg, iv measured immediately after dosing; type: organism-based; parameters: dose 2-8 mg/kg, route intravenous; details: in vivo; method in brief: as §4
Mus musculus [27] = assay: Toxicity in mouse assessed as decreased movement at 2 to 8 mg/kg, iv measured after 30 seconds; type: organism-based; parameters: dose 2-8 mg/kg, route intravenous; details: in vivo, 0.5 min; method in brief: as §4
Mus musculus [28] = assay: Toxicity in mouse assessed as transient darkening of the eyes at 2 to 8 mg/kg, iv measured after 30 seconds; type: organism-based; parameters: dose 2-8 mg/kg, route intravenous; details: in vivo, 0.5 min; method in brief: as §4
[29] = Ratio of plasma concentration mouse at 200 mg/kg, po to EC50 for Trypanosoma brucei; type: ADME, organism-based; parameters: dose 200 mg/kg, route oral; details: in vivo
[30] = Ratio of plasma concentration mouse at 200 mg/kg, po to EC90 for Trypanosoma brucei; type: ADME, organism-based; parameters: dose 200 mg/kg, route oral; details: in vivo
[31] = Toxicity in po dosed mouse assessed as maximum tolerated dosage; type: organism-based; details: in vivo
Method in brief: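 Female balb/c mice, 10–12 weeks, housed individually. Oral gavage in a four-stage escalation: vehicle, then 50, 100 and 200 mg/kg. Some groups went on to 400 and 1000 mg/kg. Dose volume 0.1 ml per 20 g. Twelve mice per compound. A modified Irwin FOB was run for 15 min after each dose and at 1–48 h (gait, alertness, respiration, piloerection, vasodilation, vocalization). Necropsy, CBC and serum chemistry were done at 48 h.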

Trypanosoma brucei [32] = assay: Antitrypanosomal activity against Trypanosoma brucei 221 infected in BALB/c mouse assessed as decrease of parasitemia at 200 mg/kg, po qd for 5 days measured on day 4; type: functional, organism-based; parameters: dose 200 mg/kg
Method in brief: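 Female Balb/C mice (10–12 weeks) infected ip on day 0 with ~800 T.b. brucei strain 221 (0.1 ml of 8 × 10³ parasites/ml in unsupplemented HMI-9; parasites grown to 10⁷/ml in supplemented HMI-9). Randomized to oral gavage of 200 mg/kg suspension or vehicle (20% ethanol/40% propylene glycol/10% PEG 400/30% PBS pH 7.4) on days 0–4. Parasitemia counted by hemocytometer in saphenous blood every third day from day 4.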

Trypanosoma brucei [33] = assay: Antitrypanosomal activity against Trypanosoma brucei 221 infected in BALB/c mouse assessed as decrease of parasitemia at 200 mg/kg, po qd for 5 days measured on day 6; type: functional, organism-based; parameters: dose 200 mg/kg
Trypanosoma brucei [34] = assay: Antitrypanosomal activity against Trypanosoma brucei 221 infected in BALB/c mouse assessed as increase of mouse survival days at 200 mg/kg, po qd for 5 days relative to control; type: functional
Method in brief: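 Female Balb/C mice (10–12 weeks) infected on day 0 by IP injection of ~800 T.b. brucei 221 parasites (cultured in HMI-9 with 10% FBS and 10% Serum Plus, diluted to 8 × 10³ parasites/ml, 0.1 ml). Oral gavage of 200 mg/kg on days 0–4 in 20% ethanol/40% propylene glycol/10% PEG 400/30% PBS pH 7.4; vehicle controls. Mice were randomly assigned to groups. Parasitemia was counted by hemocytometer every third day from day 4. Survival days were recorded.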

[35] = Cmax in mouse brain at 200 mg/kg, po
[36] = Drug level in mouse brain at 200 mg/kg, po after 24 hrs; details: read-out: Drug uptake
[37] = Cmax in mouse plasma at 50 to 1000 mg/kg, po after 1 to 4 hrs
[38] = Ratio of drug level in brain to plasma in mouse at 200 mg/kg, po after 24 hrs
[39] = tested on: Trypanosoma brucei rhodesiense; assay: Antitrypanosomal activity against Trypanosoma brucei rhodesiense STIB900 infected in NMRI mouse assessed as increase of mouse survival time at 50 to 200 mg/kg, po qd

Stability [2] | Stability [3] | Stability [4] | Stability [5] | Stability [6] | Stability [7] | half-life [8] | half-life [9] | Ratio [10] | Ratio [11] | Ratio [12] | solubility [13] | pEC50 (Trypanosoma brucei [14]) | Stability (Mus musculus [19]) | Compound | Activity (HEK293) | Activity (HepG2) | Activity (BJ) | Activity (Raji) | hemolysis at 5 h, 10 µM [1] | selectivity ratio [18] | other results
Stable | Stable | Stable | Stable | Stable | Stable | 0.6 h | 5.1 h | 1500 | 960 | 1300 | 10.4 µM (≈ 3.92 µg/mL) | 5.85 | – | N#Cc1nc(NCc2ccc(Cl)c(Cl)c2)c2ncn(CCCO)c2n1 | Non-toxic | Non-toxic | Non-toxic | Non-toxic | 0.7% | > 20 | Stability (Mus musculus [15]): > 50 µM; Stability (Mus musculus [16]): Unstable; Stability (Mus musculus [17]): Unstable
– | – | – | – | – | – | 0.53 h | 40.9 h | 1800 | – | 1770 | 4.2 µM (≈ 1.64 µg/mL) | 5.62 | Unstable | COCCCn1cnc2c(NCc3ccc(Cl)c(Cl)c3)nc(C#N)nc21 | – | – | – | – | 0.7% | > 10 | –
Stable | Stable | Stable | Stable | Stable | Stable | 1.08 h | 38.3 h | 960 | 1512 | 1900 | 16.1 µM (≈ 6.53 µg/mL) | 6.42 | Unstable | N#Cc1nc(NCc2ccc(Cl)c(Cl)c2)c2ncn(CCCCCO)c2n1 | Non-toxic | Non-toxic | Non-toxic | Non-toxic | 0.7% | > 20 | Stability (Mus musculus [20]): Unstable

Compound | Stability [2] | Stability [3] | Stability [4] | Stability [5] | Stability [6] | Stability [7] | half-life [8] | half-life [9] | Ratio [10] | Ratio [11] | Ratio [12] | solubility [13] | pEC50 (Trypanosoma brucei [14]) | Stability (Mus musculus [19]) | Activity (HEK293) | Activity (HepG2) | Activity (BJ) | Activity (Raji) | hemolysis at 5 h, 10 µM [1] | selectivity ratio [18] | other results
N#Cc1nc(NCc2ccc(Cl)c(Cl)c2)c2ncn(CCCC(F)(F)F)c2n1 | – | – | – | – | – | – | – | 177 h | – | – | – | 0.3 µM (≈ 0.129 µg/mL) | 6.28 | – | – | – | – | – | 0.4% | > 20 | t1/2 ([8]; mouse, microsomes): Stable; Stability [21]: Stable; Tmax [22]: 4 h; Tmax [23]: 24 h; Activity (Mus musculus [24]): Non-toxic; Activity (Mus musculus [25]): Non-toxic; Activity (Mus musculus [26]): Non-toxic; Activity (Mus musculus [27]): Non-toxic; Activity (Mus musculus [28]): Non-toxic; Ratio [29]: 20; Ratio [30]: 10; MTD [31]: 1000 mg/kg; Activity (Trypanosoma brucei [32]): inactive; Activity (Trypanosoma brucei [33]): inactive; Survival (Trypanosoma brucei [34]): 9.6 days; Tmax [35]: 4 h; concentration at 24 h [36]: 20 µM; Cmax [37]: 6 µM; Kp at 24 h [38]: 2; Activity [39]: inactive
